Results published in ChEMBL document CHEMBL4354828, “Discovery of Taniborbactam (VNRX-5133): A Broad-Spectrum Serine- and Metallo-β-lactamase Inhibitor for Carbapenem-Resistant Bacterial Infections” (J Med Chem, 2020).
Values after ≈ are worked out from the molar mass of the structure shown.

Legend:
[1] = Inhibition of bacterial AmpC using nitrocefin as substrate preincubated for 15 mins followed by susbtrate addition and measured after 10 mins by spectrophotometric method; parameters: species or system Bacteria
[2] = Inhibition of bacterial OXA-48 using nitrocefin as substrate preincubated for 15 mins followed by susbtrate addition and measured after 10 mins by spectrophotometric method; parameters: species or system Bacteria
Klebsiella pneumoniae [3] = experiment: Inhibition of OXA-48 in Klebsiella pneumoniae assessed as meropenem antibacterial activity at 4 ug/ml after 16 to 20 hrs by CLSI-based microbroth dilution method (Rvb >= […] ug/ml)
[4] = Inhibition of bacterial SHV-5 using cefotaxime as substrate preincubated for 15 mins followed by susbtrate addition and measured after 10 mins by spectrophotometric method; parameters: species or system Bacteria
[5] = Inhibition of bacterial CTX-M-15 using cefotaxime as substrate preincubated for 15 mins followed by susbtrate addition and measured after 10 mins by spectrophotometric method; parameters: species or system Bacteria
Escherichia coli [6] = experiment: Inhibition of NDM-1/CMY-6/OXA-1 in Escherichia coli CDC-0055 assessed as piperacillin antibacterial activity at 16 ug/ml after 16 to 20 hrs by CLSI-based microbroth dilution method
Procedure, shortened: (§1)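 MDR β-lactamase-producing Gram-negative clinical isolates. […] MIC was reported as the inhibitor concentration that restores the partner's antibacterial activity.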

Escherichia coli [7] = experiment: Inhibition of NDM in Escherichia coli CDC-0452 assessed as piperacillin antibacterial activity at 16 ug/ml after 16 to 20 hrs by CLSI-based microbroth dilution method (Rvb > […] ug/ml)
Escherichia coli [8] = experiment: Inhibition of NDM-1/CMY-6/OXA-1 in Escherichia coli CDC-0055 assessed as cefepime antibacterial activity at 8 ug/ml after 16 to 20 hrs by CLSI-based microbroth dilution method; procedure, shortened: as §1
Klebsiella pneumoniae [9] = experiment: Inhibition of KPC-2/SHV12/TEM-1 in Klebsiella pneumoniae CDC-0361 assessed as cefepime antibacterial activity at 8 ug/ml after 16 to 20 hrs by CLSI-based microbroth dilution method (reference value: […] ug/ml)
Klebsiella pneumoniae [10] = experiment: Inhibition of OXA-232/OXA-9/TEM-1A/CTX-M-15/OXA-1 in Klebsiella pneumoniae CDC-0066 assessed as meropenem antibacterial activity at 4 ug/ml after 16 to 20 hrs by CLSI-based microbroth dilution method (reference value: […] ug/ml)
Klebsiella pneumoniae [11] = experiment: Inhibition of KPC-2/SHV12/TEM-1 in Klebsiella pneumoniae CDC-0361 assessed as meropenem antibacterial activity at 4 ug/ml after 16 to 20 hrs by CLSI-based microbroth dilution method (reference value: […] ug/ml)
Escherichia coli [12] = experiment: Inhibition of TEM/CTX-M/SHV/Cephalosporinase in Escherichia coli CH1 assessed as cefepime antibacterial activity at 4 ug/ml after 16 to 20 hrs by CLSI-based microbroth dilution method (Rvb > […] ug/ml)
Klebsiella pneumoniae [13] = experiment: Inhibition of KPC/Cephalosporinase in Klebsiella pneumoniae 664-1 assessed as cefepime antibacterial activity at 4 ug/ml after 16 to 20 hrs by CLSI-based microbroth dilution method (Rvb > […] ug/ml)
Klebsiella pneumoniae [14] = experiment: Inhibition of TEM/CTX-M/SHV/KPC in Klebsiella pneumoniae 964-2 assessed as cefepime antibacterial activity at 4 ug/ml after 16 to 20 hrs by CLSI-based microbroth dilution method (Rvb > […] ug/ml)
Klebsiella pneumoniae [15] = experiment: Inhibition of VIM-1/VIM-2/VIM-4/NDM-1 in Klebsiella pneumoniae assessed as cefepime antibacterial activity at 4 ug/ml after 16 to 20 hrs by CLSI-based microbroth dilution method
Staphylococcus aureus = experiment: Effect on growth of wild type Staphylococcus aureus ATCC 29213 after 16 to 20 hrs by CLSI-based microbroth dilution method; type: organism-based
Escherichia coli [16] = experiment: Effect on growth of wild type Escherichia coli ATCC 25922 after 16 to 20 hrs by CLSI-based microbroth dilution method; type: organism-based; settings: in vitro
Klebsiella pneumoniae [17] = experiment: Effect on growth of Klebsiella pneumoniae UMM expressing SHV5/KPC-2/TEM-1 after 16 to 20 hrs by CLSI-based microbroth dilution method; type: organism-based; settings: in vivo
Klebsiella pneumoniae [18] = experiment: Effect on growth of Klebsiella pneumoniae A-1797 expressing KPC-2/VIM-4/CMY-4 after 16 to 20 hrs by CLSI-based microbroth dilution method; type: organism-based; settings: in vivo
Klebsiella pneumoniae [19] = experiment: Effect on growth of Klebsiella pneumoniae 11978 expressing OXA-48 after 16 to 20 hrs by CLSI-based microbroth dilution method; type: organism-based; settings: in vivo
Enterobacter cloacae = experiment: Effect on growth of Enterobacter cloacae 144200 expressing p99 AmpC after 16 to 20 hrs by CLSI-based microbroth dilution method; type: organism-based; settings: in vivo
Klebsiella aerogenes = experiment: Effect on growth of Enterobacter aerogenes 188548 expressing AmpC after 16 to 20 hrs by CLSI-based microbroth dilution method; type: organism-based; settings: in vivo
[20] = Cytotoxicity against human HeLa cells assessed as growth inhibition at 256 ug/ml relative to control; type: cell-based; settings: read-out: Activity
[21] = Cytotoxicity against human MRC5 cells assessed as growth inhibition at 256 ug/ml relative to control; type: cell-based; settings: read-out: Activity
[22] = Cytotoxicity against human Proximal tubule epithelial cells up to 1000 ug/ml relative to control; type: cell-based
Cathepsin G = Cathepsin G (Homo sapiens, UniProt P08311); experiment: Inhibition of human cathepsin G at 100 uM
Chain of Cathepsin G (P08311 whole entry): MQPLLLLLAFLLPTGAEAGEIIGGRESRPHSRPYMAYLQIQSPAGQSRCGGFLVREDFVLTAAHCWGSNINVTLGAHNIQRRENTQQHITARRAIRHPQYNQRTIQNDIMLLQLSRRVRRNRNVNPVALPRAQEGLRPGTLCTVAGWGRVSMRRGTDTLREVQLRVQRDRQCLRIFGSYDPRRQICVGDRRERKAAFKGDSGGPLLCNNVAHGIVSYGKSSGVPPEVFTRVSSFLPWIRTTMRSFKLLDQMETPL

Trypsin = Trypsin (Homo sapiens, UniProt P07477+P07478+P35030); experiment: Inhibition of human trypsin at 100 uM; type: protein assay
Neutrophil elastase = Neutrophil elastase (Homo sapiens, UniProt P08246); experiment: Inhibition of human neutrophil elastase 2 at 100 uM
Chain of Neutrophil elastase (P08246 whole entry): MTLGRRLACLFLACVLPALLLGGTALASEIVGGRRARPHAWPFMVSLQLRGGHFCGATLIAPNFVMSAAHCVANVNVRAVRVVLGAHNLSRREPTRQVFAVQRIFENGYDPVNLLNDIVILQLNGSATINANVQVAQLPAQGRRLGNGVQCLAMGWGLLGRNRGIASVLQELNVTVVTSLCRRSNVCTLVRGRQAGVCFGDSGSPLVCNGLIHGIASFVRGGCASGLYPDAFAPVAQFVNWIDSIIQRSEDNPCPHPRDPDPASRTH

Stromelysin-1 = Stromelysin-1 (Homo sapiens, UniProt P08254); experiment: Inhibition of human MMP3 at 100 uM
Chain of Stromelysin-1 (P08254 whole entry): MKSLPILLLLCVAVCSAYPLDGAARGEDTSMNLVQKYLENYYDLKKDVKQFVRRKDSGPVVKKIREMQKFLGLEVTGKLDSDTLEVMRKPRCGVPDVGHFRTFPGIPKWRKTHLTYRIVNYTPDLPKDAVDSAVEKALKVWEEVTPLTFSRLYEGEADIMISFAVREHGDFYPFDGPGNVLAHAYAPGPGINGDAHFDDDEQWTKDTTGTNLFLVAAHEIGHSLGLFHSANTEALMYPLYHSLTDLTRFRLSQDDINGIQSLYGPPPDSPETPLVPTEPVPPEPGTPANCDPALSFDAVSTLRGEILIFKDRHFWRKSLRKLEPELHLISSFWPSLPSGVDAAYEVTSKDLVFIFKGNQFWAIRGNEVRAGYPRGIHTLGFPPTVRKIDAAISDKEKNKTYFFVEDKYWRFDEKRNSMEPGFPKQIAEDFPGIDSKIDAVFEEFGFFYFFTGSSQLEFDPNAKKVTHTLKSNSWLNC

Cytochrome P450 1A2 = Cytochrome P450 1A2 (Homo sapiens, UniProt P05177); experiment: Inhibition of human CYP1A2 at 100 uM; type: ADME
Chain of Cytochrome P450 1A2 (P05177 whole entry): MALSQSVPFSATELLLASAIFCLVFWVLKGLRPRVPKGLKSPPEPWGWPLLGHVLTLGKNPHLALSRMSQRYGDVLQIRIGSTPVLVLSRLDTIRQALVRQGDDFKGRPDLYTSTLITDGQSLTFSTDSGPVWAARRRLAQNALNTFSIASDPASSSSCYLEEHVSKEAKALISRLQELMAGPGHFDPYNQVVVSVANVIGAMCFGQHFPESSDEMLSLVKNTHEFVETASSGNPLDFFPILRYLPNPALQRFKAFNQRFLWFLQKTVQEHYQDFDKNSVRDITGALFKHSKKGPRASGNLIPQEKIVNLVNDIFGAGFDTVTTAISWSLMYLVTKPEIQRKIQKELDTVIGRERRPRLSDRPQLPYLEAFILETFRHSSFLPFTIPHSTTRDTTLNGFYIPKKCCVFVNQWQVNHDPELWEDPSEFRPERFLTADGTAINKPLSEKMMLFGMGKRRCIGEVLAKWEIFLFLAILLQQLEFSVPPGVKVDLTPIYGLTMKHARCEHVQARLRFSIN

Cytochrome P450 2C9 = Cytochrome P450 2C9 (Homo sapiens, UniProt P11712); experiment: Inhibition of human CYP2C9 at 100 uM; type: ADME
Chain of Cytochrome P450 2C9 (P11712 whole entry): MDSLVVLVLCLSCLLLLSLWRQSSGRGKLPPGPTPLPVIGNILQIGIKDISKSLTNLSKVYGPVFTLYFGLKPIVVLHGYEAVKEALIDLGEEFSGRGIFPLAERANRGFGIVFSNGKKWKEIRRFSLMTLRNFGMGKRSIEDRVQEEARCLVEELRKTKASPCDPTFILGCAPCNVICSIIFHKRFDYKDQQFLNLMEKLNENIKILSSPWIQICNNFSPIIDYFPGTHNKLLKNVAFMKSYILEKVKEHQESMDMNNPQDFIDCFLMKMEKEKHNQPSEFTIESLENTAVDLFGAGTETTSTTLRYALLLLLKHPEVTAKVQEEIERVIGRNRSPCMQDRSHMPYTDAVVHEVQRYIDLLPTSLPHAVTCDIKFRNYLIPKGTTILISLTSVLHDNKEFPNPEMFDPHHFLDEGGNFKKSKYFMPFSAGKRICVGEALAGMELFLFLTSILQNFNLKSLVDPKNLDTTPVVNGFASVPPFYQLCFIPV

Cytochrome P450 2C19 = Cytochrome P450 2C19 (Homo sapiens, UniProt P33261); experiment: Inhibition of human CYP2C19 at 100 uM; type: ADME
Chain of Cytochrome P450 2C19 (P33261 whole entry): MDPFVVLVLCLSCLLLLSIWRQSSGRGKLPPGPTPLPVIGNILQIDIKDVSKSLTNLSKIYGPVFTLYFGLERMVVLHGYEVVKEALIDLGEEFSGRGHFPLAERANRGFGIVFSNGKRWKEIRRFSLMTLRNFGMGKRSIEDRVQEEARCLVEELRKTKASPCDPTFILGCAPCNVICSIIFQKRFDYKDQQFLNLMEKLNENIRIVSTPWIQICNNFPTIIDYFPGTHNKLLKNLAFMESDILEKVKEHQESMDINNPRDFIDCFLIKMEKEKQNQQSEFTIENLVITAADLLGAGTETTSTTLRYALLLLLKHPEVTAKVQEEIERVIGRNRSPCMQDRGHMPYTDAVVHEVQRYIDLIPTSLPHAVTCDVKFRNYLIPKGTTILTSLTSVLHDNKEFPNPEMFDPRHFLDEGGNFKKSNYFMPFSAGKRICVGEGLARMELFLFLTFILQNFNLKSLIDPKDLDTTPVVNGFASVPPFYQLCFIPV

Cytochrome P450 2D6 = Cytochrome P450 2D6 (Homo sapiens, UniProt P10635); experiment: Inhibition of human CYP2D6 at 100 uM; type: ADME
Chain of Cytochrome P450 2D6 (P10635 whole entry): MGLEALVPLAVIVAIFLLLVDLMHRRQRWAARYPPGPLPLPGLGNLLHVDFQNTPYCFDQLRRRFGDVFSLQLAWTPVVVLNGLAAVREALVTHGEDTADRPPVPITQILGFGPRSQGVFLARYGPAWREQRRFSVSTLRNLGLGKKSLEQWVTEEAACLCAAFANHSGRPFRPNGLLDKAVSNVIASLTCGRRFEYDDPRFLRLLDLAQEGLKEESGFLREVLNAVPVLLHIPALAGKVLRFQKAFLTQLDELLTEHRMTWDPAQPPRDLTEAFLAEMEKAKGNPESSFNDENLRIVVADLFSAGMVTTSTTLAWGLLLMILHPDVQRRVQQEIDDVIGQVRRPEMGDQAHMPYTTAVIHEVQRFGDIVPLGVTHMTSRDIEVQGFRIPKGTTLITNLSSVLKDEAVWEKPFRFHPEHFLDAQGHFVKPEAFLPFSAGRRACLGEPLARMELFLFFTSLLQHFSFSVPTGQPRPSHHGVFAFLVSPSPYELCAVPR

[23] = Half life in mouse at 10 mg/kg, iv after 1 to 6 hrs by LC-MS/MS analysis; type: ADME, organism-based; settings: in vivo
[24] = Volume of distribution at steady state in mouse at 10 mg/kg, iv after 1 to 6 hrs by LC-MS/MS analysis; type: ADME, organism-based; settings: in vivo, read-out: Vdss
Pseudomonas aeruginosa = experiment: Inhibition of VIM in Pseudomonas aeruginosa CDC-0457 assessed as meropenem antibacterial activity at 4 ug/ml after 16 to 20 hrs by CLSI-based microbroth dilution method

NCCN[C@H]1CC[C@H](CC(=O)N[C@H]2Cc3cccc(C(=O)O)c3OB2O)CC1
IC50 [1]: 32 nM | IC50 [2]: 420 nM | MIC (Klebsiella pneumoniae [3]): 2 µg/mL (≈ 5.14 µM) | IC50 [4]: 0.4 nM | IC50 [5]: 10 nM | MIC (Escherichia coli [6]): 16 µg/mL (≈ 41.1 µM) | MIC (Escherichia coli [7]): 2 µg/mL (≈ 5.14 µM) | MIC (Escherichia coli [8]): 2 µg/mL (≈ 5.14 µM) | MIC (Klebsiella pneumoniae [9]): 0.015 µg/mL (≈ 0.0385 µM) | MIC (Klebsiella pneumoniae [10]): 4 µg/mL (≈ 10.3 µM) | MIC (Klebsiella pneumoniae [11]): 0.015 µg/mL (≈ 0.0385 µM) | MIC (Escherichia coli [12]): < 0.125 µg/mL | MIC (Klebsiella pneumoniae [13]): 0.25 µg/mL (≈ 0.642 µM) | MIC (Klebsiella pneumoniae [14]): < 0.125 µg/mL | MIC50 (Klebsiella pneumoniae [15]): 1 µg/mL (≈ 2.57 µM) | MIC90 (Klebsiella pneumoniae [15]): 4 µg/mL (≈ 10.3 µM) | MIC (Staphylococcus aureus): > 128 µg/mL | MIC (Escherichia coli [16]): > 128 µg/mL | MIC (Klebsiella pneumoniae [17]): > 128 µg/mL | MIC (Klebsiella pneumoniae [18]): > 128 µg/mL | MIC (Klebsiella pneumoniae [19]): > 128 µg/mL | MIC (Enterobacter cloacae): > 128 µg/mL | MIC (Klebsiella aerogenes): > 128 µg/mL | inhibition at 256 ug/ml [20]: < 20% | inhibition at 256 ug/ml [21]: < 20% | Activity [22]: Non-Toxic | inhibition (INH) (Cathepsin G): Not Active | inhibition (INH) (Trypsin): Not Active | inhibition (INH) (Neutrophil elastase): Not Active | inhibition (INH) (Stromelysin-1): Not Active | inhibition (INH) (Cytochrome P450 1A2): Not Active | inhibition (INH) (Cytochrome P450 2C9): Not Active | inhibition (INH) (Cytochrome P450 2C19): Not Active | inhibition (INH) (Cytochrome P450 2D6): Not Active | half-life [23]: 9.6 min | Vd [24]: 0.143 L/kg | MIC (Pseudomonas aeruginosa): > 16 µg/mL

NC(=O)[C@@H]1CC[C@@H]2CN1C(=O)N2OS(=O)(=O)O [AVIBACTAM]
IC50 [1]: 16 nM | IC50 [5]: 3 nM | MIC (Escherichia coli [6]): 16 µg/mL (≈ 60.3 µM) | MIC (Escherichia coli [7]): 8 µg/mL (≈ 30.2 µM) | MIC (Escherichia coli [8]): 16 µg/mL (≈ 60.3 µM) | MIC (Klebsiella pneumoniae [9]): 0.0079 µg/mL (≈ 0.0298 µM) | MIC (Klebsiella pneumoniae [10]): 2 µg/mL (≈ 7.54 µM) | MIC (Klebsiella pneumoniae [11]): 0.015 µg/mL (≈ 0.0566 µM) | MIC50 (Klebsiella pneumoniae [15]): > 32 µg/mL | MIC90 (Klebsiella pneumoniae [15]): > 32 µg/mL | half-life [23]: 6 min | Vd [24]: 0.21 L/kg | MIC (Pseudomonas aeruginosa): > 16 µg/mL
